Measured values collected from several papers.
Compare with care: the assays were run in different laboratories.
G protein-coupled receptor 88: G protein-coupled receptor 88 (Homo sapiens, UniProt Q9GZN0)
PDGFRA: Platelet-derived growth factor receptor alpha (PDGFRA, Homo sapiens, UniProt P16234)
Cnr2: Cannabinoid receptor 2 (Cnr2, Mus musculus, UniProt P47936)

| SMILES | target | test | system | setting | measurement | result |
| --- | --- | --- | --- | --- | --- | --- |
| CCCCCOc1ccc([C@@H](CO)C(=O)N[C@H](C)c2ccccc2)cc1 | G protein-coupled receptor 88 | cAMP, agonist, TR-FRET | CHO | – | Emax | 103% |
| CCN1CCN(Cc2ccc(C(=O)Nc3ccc(C)c(Oc4ccc5c(c4)CC(=O)N5)c3)cc2C(F)(F)F)CC1 | Cyclin-dependent kinase 13 (CDK13, Homo sapiens, UniProt Q14004) | binding, competition with immobilised ligand | – | 1 µM | remaining binding | 100% |
| Nc1ncc(-c2nc(N3CCOCC3)nc(N3CCOCC3)n2)c(C(F)F)n1 | Mitogen-activated protein kinase kinase kinase kinase 5 (MAP4K5, Homo sapiens, UniProt Q9Y4K4) | binding, competition with immobilised ligand | – | 10 µM | remaining binding | 100% |
| COc1ncccc1-c1cnn2ccc(N3CCN(C(=O)OC(C)C)CC3)nc12 | PDGFRA | binding, competition with immobilised ligand | – | 1 µM | remaining binding | 100% |
| CCOC(=O)C(CC)(CCCSCCOCCOCCNc1ccc([N+](=O)[O-])c2nonc12)NC(=O)c1ccc(C2CC2)c(Cc2ccc(F)cc2)n1 (racemic) | Cnr2 | cAMP, agonist | – | – | Emax | 123% |
| Cc1nc2c(=O)n(C)c(=O)nc-2n(C)n1 | Protein disulfide-isomerase (P4HB, Homo sapiens, UniProt P07237) | thermal stability, DSF | – | 10 µM | ΔTm | -2.94 °C |
| CCOC(=O)C(CC)(CCCSCCOCCOCCOCCNC(=O)OC(C)(C)C)NC(=O)c1ccc(C2CC2)c(Cc2ccc(F)cc2)n1 (centres unmarked) | Cnr2 | cAMP, agonist | – | – | Emax | 87% |
| Cn1cc(-c2cc(F)cc(N3CCn4c(cc5c4CCCC5)C3=O)c2CO)cc(Nc2ccc(N3CCN(C4COC4)CC3)cn2)c1=O | PDGFRA | enzyme activity, inhibitor | – | 0.1 µM | inhibition | 23% |
| CCCCOc1ccc([C@@H](CO)C(=O)N[C@H](C)c2ccccc2)cc1 | G protein-coupled receptor 88 | cAMP, agonist, TR-FRET | CHO | – | Emax | 100% |
| Cc1nn(C)cc1-c1nc2c(N3CCN(Cc4ccc(Cl)cc4)CC3)c(Cl)cnc2[nH]1 | 5'-AMP-activated protein kinase catalytic subunit alpha-1 (PRKAA1, Homo sapiens, UniProt Q13131) | binding, competition with immobilised ligand | – | 1 µM | remaining binding | 2.4% |
| CCC[C@@H](C)COc1ccc([C@@H](CO)C(=O)N[C@H](C)c2ccccc2)cc1 | G protein-coupled receptor 88 | cAMP, agonist, TR-FRET | CHO | – | Emax | 105% |
| C#Cc1n[nH]c2c(-c3cn([C@@H](C)c4ccccn4)c(=O)[nH]c3=O)cc(F)cc12 | Ephrin type-B receptor 1 (EPHB1, Homo sapiens, UniProt P54762) | enzyme activity, inhibitor | – | 0.1 µM | inhibition | 1.8% |
| CC[C@H](C)COc1ccc([C@@H](CO)C(=O)N[C@H](C)c2ccccc2)cc1 | G protein-coupled receptor 88 | cAMP, agonist, TR-FRET | – | – | Emax | 88% |
| Cn1cc(-c2cccc(N3CCc4c(sc5c4CC(C)(C)C5)C3=O)c2CO)cc(Nc2ccncn2)c1=O | Platelet-derived growth factor receptor alpha (PDGFRA, Homo sapiens, UniProt P16234, T674I) | enzyme activity, inhibitor | – | 1 µM | inhibition | -4% |
